# Assay results as given in ChEMBL document CHEMBL1132259, “Non-peptide GPIIb/IIIa inhibitors. 20. Centrally constrained thienothiophene alpha-sulfonamides are potent, long acting in vivo inhibitors of platelet aggregation” (J Med Chem, 1999).
# Assays:
# [1] = target: T1, Integrin alpha-IIb/beta-3 (Homo sapiens, UniProt P05106+P08514); assay: Displacement of L-762,745 from Fibrinogen Receptor of human platelets by flow cytometry
# How it was run: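 Resting human gel-filtered platelets at 2 × 10⁶ cells/mL final, incubated 2 h at room temperature with fluorescein-labelled L-762,745 (110 nM final) and competitor at 0.05–1000 nM. Read by flow cytometry (FACScan).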
# Target sequence in this assay (P05106 27-788 limits assumed): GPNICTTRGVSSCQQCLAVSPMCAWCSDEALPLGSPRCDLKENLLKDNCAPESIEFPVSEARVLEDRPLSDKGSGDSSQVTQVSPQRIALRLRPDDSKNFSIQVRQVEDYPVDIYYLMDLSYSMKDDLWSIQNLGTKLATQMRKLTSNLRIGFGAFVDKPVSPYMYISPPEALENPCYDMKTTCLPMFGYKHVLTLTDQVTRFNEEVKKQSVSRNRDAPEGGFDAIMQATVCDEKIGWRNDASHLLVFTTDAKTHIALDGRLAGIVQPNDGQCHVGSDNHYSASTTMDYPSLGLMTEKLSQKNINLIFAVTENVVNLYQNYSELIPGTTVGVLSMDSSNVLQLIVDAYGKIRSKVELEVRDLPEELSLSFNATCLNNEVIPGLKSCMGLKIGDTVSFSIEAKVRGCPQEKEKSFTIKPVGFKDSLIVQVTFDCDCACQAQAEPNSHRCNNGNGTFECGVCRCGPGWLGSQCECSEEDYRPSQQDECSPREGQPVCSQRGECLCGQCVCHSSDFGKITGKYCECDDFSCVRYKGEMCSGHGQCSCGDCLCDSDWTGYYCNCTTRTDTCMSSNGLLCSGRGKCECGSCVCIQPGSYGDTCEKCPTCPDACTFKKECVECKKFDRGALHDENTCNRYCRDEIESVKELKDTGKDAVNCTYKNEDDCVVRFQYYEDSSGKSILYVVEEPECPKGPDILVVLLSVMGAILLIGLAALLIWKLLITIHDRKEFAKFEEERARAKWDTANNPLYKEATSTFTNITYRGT
# Target sequence in this assay (P08514 32-887 limits assumed): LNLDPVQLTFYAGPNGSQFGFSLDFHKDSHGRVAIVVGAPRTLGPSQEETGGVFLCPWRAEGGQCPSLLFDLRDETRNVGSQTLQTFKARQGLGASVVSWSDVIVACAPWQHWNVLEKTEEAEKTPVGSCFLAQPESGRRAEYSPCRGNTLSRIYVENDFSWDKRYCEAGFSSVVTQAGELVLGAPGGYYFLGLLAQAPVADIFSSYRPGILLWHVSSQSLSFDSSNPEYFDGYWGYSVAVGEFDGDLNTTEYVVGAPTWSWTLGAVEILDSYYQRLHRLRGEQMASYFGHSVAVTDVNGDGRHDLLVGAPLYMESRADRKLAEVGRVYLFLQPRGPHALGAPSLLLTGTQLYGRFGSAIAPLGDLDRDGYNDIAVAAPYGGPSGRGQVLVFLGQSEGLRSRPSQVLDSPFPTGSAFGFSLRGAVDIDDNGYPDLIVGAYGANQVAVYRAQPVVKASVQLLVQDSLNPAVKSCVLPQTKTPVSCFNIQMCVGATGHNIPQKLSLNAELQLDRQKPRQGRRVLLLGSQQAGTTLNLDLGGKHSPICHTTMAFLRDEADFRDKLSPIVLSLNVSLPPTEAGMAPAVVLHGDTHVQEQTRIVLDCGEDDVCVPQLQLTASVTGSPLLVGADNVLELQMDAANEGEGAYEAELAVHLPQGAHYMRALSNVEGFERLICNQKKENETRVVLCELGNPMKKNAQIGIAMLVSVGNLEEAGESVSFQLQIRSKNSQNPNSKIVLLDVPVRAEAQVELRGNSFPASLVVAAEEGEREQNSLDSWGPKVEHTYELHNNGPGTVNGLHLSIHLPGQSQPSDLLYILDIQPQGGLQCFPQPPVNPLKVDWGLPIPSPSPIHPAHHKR
# Target sequence in this assay (P08514 891-1039 limits assumed): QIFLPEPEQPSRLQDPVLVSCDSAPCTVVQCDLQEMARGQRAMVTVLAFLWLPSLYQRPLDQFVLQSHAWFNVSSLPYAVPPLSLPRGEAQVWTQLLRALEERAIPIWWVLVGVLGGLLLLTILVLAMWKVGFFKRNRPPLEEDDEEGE
# [2] = target: T1, Integrin alpha-IIb/beta-3; assay: Inhibition of [125I]L-692884 binding to purified GPIIb/IIIa by silicate scintillation proximity assay(SPA); format: protein-complex assay
# [3] = target: T1, Integrin alpha-IIb/beta-3; assay: In vitro inhibition of [125I]L-692884 binding to Fibrinogen receptor by silicate scintillation proximity assay(SPA); format: protein-complex assay
# [4] = target: T1, Integrin alpha-IIb/beta-3; assay: Equilibrium dissociation constant was measured from displacement of L-762,745 from Fibrinogen receptor of human platelets by flow cytometry
# Target sequence in this assay (P05106 27-788 limits assumed): as the sequence (P05106 27-788 limits assumed) above
# Target sequence in this assay (P08514 32-887 limits assumed): as the sequence (P08514 32-887 limits assumed) above
# Target sequence in this assay (P08514 891-1039 limits assumed): as the sequence (P08514 891-1039 limits assumed) above
SMILES,Kd [1] [nM],ED50 [2] [nM],IC50 [3] [nM],Kd [4] [nM]
CCOCCS(=O)(=O)N[C@@H](CNC(=O)c1cc2cc(CCC3CCNCC3)sc2s1)C(=O)O,1.2,0.13,,
O=C(O)CCNC(=O)c1ccc2c(c1)C(=O)N(CCC1CCNCC1)C2,,,13,550
CCOCCS(=O)(=O)N[C@@H](CNC(=O)c1cc2sc(CCC3CCNCC3)cc2s1)C(=O)O,1.1,0.27,,
"O=C(NCC(NS(=O)(=O)c1cccnc1)C(=O)O)c1cc2cc(CCC3CCNCC3)sc2s1 (single isomer, unassigned)",,0.47,,28
O=C(NC[C@H](NS(=O)(=O)c1cccnc1)C(=O)O)c1cc2sc(CCC3CCNCC3)cc2s1,0.08,0.11,,
O=C(NC[C@H](NS(=O)(=O)c1cccnc1)C(=O)O)c1cc2cc(C3CCNCC3)sc2s1,,,0.45,22
CCCCS(=O)(=O)N[C@@H](CNC(=O)c1cc2cc(CCC3CCNCC3)sc2s1)C(=O)O,5.6,0.12,,
CS(=O)(=O)N[C@@H](CNC(=O)c1cc2cc(CCC3CCNCC3)sc2s1)C(=O)O,52,1.2,,

# Now from value to compound:
Kd [1] [nM],ED50 [2] [nM],IC50 [3] [nM],Kd [4] [nM],SMILES
,,0.047,0.07,O=C(NC[C@H](NS(=O)(=O)c1cccnc1)C(=O)O)c1cc2cc(CCC3CCNCC3)sc2s1
,,0.09,0.026,O=C(NC[C@H](NS(=O)(=O)c1ccc(Cl)cc1)C(=O)O)c1cc2cc(CCC3CCNCC3)sc2s1
,,0.04,0.15,O=C(NC[C@H](NS(=O)(=O)c1cccs1)C(=O)O)c1cc2cc(CCC3CCNCC3)sc2s1
,,,2.2,O=C(NC[C@H](NS(=O)(=O)c1cccnc1)C(=O)O)c1ccc2c(c1)C(=O)N(CCC1CCNCC1)C2
,,0.07,17,O=C(NC[C@H](NS(=O)(=O)c1cccnc1)C(=O)O)c1cc2cc(CCCC3CCNCC3)sc2s1
,,0.04,0.092,O=C(NC[C@H](NS(=O)(=O)c1cccs1)C(=O)O)c1cc2sc(CCC3CCNCC3)cc2s1
,,,0.15,O=C(NC[C@H](NS(=O)(=O)c1ccccc1)C(=O)O)c1cc2sc(CCC3CCNCC3)cc2s1
,,0.21,3,CCCCS(=O)(=O)N[C@@H](CNC(=O)c1cc2sc(CCC3CCNCC3)cc2s1)C(=O)O
,,0.03,0.023,O=C(NC[C@H](NS(=O)(=O)c1ccccc1)C(=O)O)c1cc2cc(CCC3CCNCC3)sc2s1
